A short description of series [1]: folding enthalpy; higher = less favourable; fluorescence melt of hairpins on a sequencing array, two-state fit. Conditions: sodium 0.088 M. The gist of the method: (§1)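 Library hairpins on a sequenced MiSeq flow cell carried annealed Cy3 and quencher oligos, and their Cy3 fluorescence was imaged in 50 mM Na-HEPES pH 8.0 with 25 mM NaCl, in 2.5 °C steps up to 60 °C. Signals were normalised to Cy3 before quenching and to control constructs. Melting temperature and folding enthalpy were obtained from bootstrapped two-state fits, combined by inverse-variance weighting across four replicates, and the fitted temperatures were then raised by 9.35 °C to match UV melts.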

Series [2] is described as follows: melting temperature; fluorescence melt of hairpins on a sequencing array, two-state fit, raised by 9.35 °C to match UV melts. Particulars: sodium 0.088 M. The gist of the method: as §1

With GTACTGAAAAGTAC (((((....))))), the folding enthalpy in series [1] is -20.8 kcal/mol. In addition, the Tm in series [2] was 46.8 °C.
Taken in the same sequence, the figures for GAGGTCGGAAACGACTTC ((.((((....)))).)) were -20.9 kcal/mol and 48.6 °C.
In the same order, the values of GACAGCGAAAGCTTTGTC ((((((....)))..))) are -16 kcal/mol and 37.5 °C.
In the same order, the values of GCGAAGCGAAAGCTAGGC ((..(((....)))..)) are -5.32 kcal/mol and 40.9 °C.
As to GGAGGTACGAAAGTATCC (((..(((....)))))), the folding enthalpy in series [1] was -13 kcal/mol. In series [2], the Tm turned out to be 32.9 °C.
Taken in the same sequence, the figures for GCTCTTGAAAAAGAGC ((((((....)))))) were -32.6 kcal/mol and 58.1 °C.
In the same order, the values of GTCGCTCGAAAGAGGAC (((.(((....)))))) are -18.1 kcal/mol and 45.4 °C.
Taken in the same sequence, the figures for GAGATACCGAAAGGTCTC (((..(((....)))))) were -15.6 kcal/mol and 34.3 °C.
With GCAGTAGGAAACCACTGC (((((.(....).))))), in series [1], the folding enthalpy is -29.2 kcal/mol. Besides, the Tm in series [2] stood at 48.2 °C.
In the same order, the values of AGGTCGAAAGACCT (((((....))))) are -22.1 kcal/mol and 67.4 °C.
For GGGAGTCGAAAGACCCCC (((.(((....))).))), the folding enthalpy in series [1] is -37.3 kcal/mol. Besides, the Tm in series [2] amounted to 59.3 °C.
Taken in the same sequence, the figures for GCCCATGGAAACATAGGC (((.(((....))).))) were -28.1 kcal/mol and 38.3 °C.
In the same order, the values of GATCACGAGCGTGATC ((((((....)))))) are -39.5 kcal/mol and 59.1 °C.
Taken in the same sequence, the figures for GATCGTGGCCACGATC ((((((....)))))) were -62.6 kcal/mol and 62.5 °C.
Turning to GAACAAGGAAACCTGTTC (((((.(....).))))), the folding enthalpy in series [1] is -25.7 kcal/mol. Also, in series [2], the Tm is 37.3 °C.
In the same order, the values of GATCGGGTTGCCGATC ((((((....)))))) are -31.1 kcal/mol and 57.7 °C.
Turning to GGGCGGCGAAAGCCTCCC (((.(((....))).))), the folding enthalpy in series [1] is -21.9 kcal/mol. In addition, the Tm in series [2] was 61.2 °C.
In the same order, the values of GGTTGACCGAAAGGTACC (((..(((....)))))) are -16.5 kcal/mol and 36.4 °C.
Taken in the same sequence, the figures for CGGTCGGAAACGACTCCG ((((((....)))..))) were -13.3 kcal/mol and 33.9 °C.
Taken in the same sequence, the figures for GTTGCTGGAAACAGTAAC (((.(((....))).))) were -29 kcal/mol and 47 °C.
For GAGGTACGAAAGTACTC (((.(((....)))))), the folding enthalpy in series [1] is -13.6 kcal/mol. In addition, the Tm in series [2] came out at 45.8 °C.
In the same order, the values of GATCGGCGAAAGCCCATC (((.(((....))).))) are -11.2 kcal/mol and 36.4 °C.
Regarding GGGCCGGCGAAAGCCCCC (((..(((....)))))), the folding enthalpy in series [1] is -11.2 kcal/mol. The Tm in series [2] stood at 51 °C.
Taken in the same sequence, the figures for GTGCGAGGAAACTTGCAC ((((.((....)).)))) were -54 kcal/mol and 53.7 °C.
Taken in the same sequence, the figures for CGTACCGGAAACGGAACG (((.(((....))).))) were -30.7 kcal/mol and 50.7 °C.
In the same order, the values of GTAAGTGGAAACACTTGC (.(((((....))))).) are -26.7 kcal/mol and 45 °C.
Turning to GAATGCGAAAGCACTTTC ((((((....)))..))), in series [1], the folding enthalpy is -10.4 kcal/mol. Further, the Tm in series [2] stood at 28.9 °C.
GGTCTCGAAAGAGTACC ((((((....))).))): the folding enthalpy in series [1] was -24.3 kcal/mol. Also, the Tm in series [2] was determined as 46.8 °C.
Taken in the same sequence, the figures for GACATCACGAAAGTGGTC (((..(((....)))))) were -14.5 kcal/mol and 34.7 °C.
In the same order, the values of GATCCTGAGCAGGATC ((((((....)))))) are -36.9 kcal/mol and 52.3 °C.
In the same order, the values of GGTGGCGGAAACGCTGCC ((..(((....)))..)) are -31.8 kcal/mol and 54.5 °C.
In the case of GATCCTATAAGGATC ((((((...)))))), the folding enthalpy in series [1] is -37.8 kcal/mol. The Tm in series [2] was 55.2 °C.
In the same order, the values of GATCACAACGTGATC ((((((...)))))) are -34.4 kcal/mol and 61.3 °C.
With GCGAGATTTCGC ((((....)))), the folding enthalpy in series [1] is -20.1 kcal/mol. Moreover, the Tm in series [2] amounted to 50.1 °C.
In the same order, the values of GACGCAGGAAACCGCATC ((.((.(....).)).)) are -12.4 kcal/mol and 28.5 °C.
For GCGAGCGGAAACGCTTGC ((.((((....)))).)), the folding enthalpy in series [1] is -34.4 kcal/mol. In series [2], the Tm amounted to 61.9 °C.
In the same order, the values of GGATATGGAAACATACCC ((.((((....)))).)) are -25.3 kcal/mol and 33.2 °C.

The values are drawn from the array DNA melting data of Ke et al. (doi:10.1101/2024.01.08.574731).
